rRNA inh HTS – selective bacterial rRNA inhibition in E. coli | E. coli WT GFP vs humanized-ribosome RFP mutants, fluorescence, 24 h; active compounds read low; DMSO median 0, no signal -100 | 350,000 compounds, 1.6% hits | GFP signal change (wild-type ribosome), % (test concentration not listed) | AID 720706;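 active = significant combined selectivity score with lowered wild-type GFP, culture density cut under 30%, mutant RFP and density less affected; inactive = any of these conditions unmet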
FN deposition inh – fibronectin deposition inhibition; AH1F fibroblasts, Alexa488-fibronectin deposition fluorescence, overnight; inhibition, % at 12.6 µM; 350,000 compounds, 0.086% hits;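 active = mean inhibition across replicates of 30% or more, regardless of how many single replicates reach that level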;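 also: positive control wells lacked labelled fibronectin entirely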
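Material: AH1F fibroblast monolayer depositing Alexa488-labelled fibronectin into matrix / Amount: 10000 AH1F cells per well / Signal: fluorescence 485/525 nm / Medium: DMEM, 2% serum / Compound: single dose, pinned / Incubation: 1 h cell adhesion before compound, then overnight fibronectin incubation / Reagent: Alexa488-FN, 24 nM final / Read-out: inhibition of fibronectin deposition signal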
Statin myotox sup – suppression of simvastatin myotoxicity; C2C12 myotubes + simvastatin, ATP luminescence, 48 h; scaled: DMSO 0, geranylgeraniol control 100; rescue of ATP level, % at 7.49 µM; 330,000 compounds, 0.78% hits; AID 602340;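 active = mean ATP rescue above about 67%, or every replicate alone reaching that limit, limit read from the data, passing the limit was not always enough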;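 also: myotubes were challenged with 10 µM simvastatin during compound exposure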
SIRT5 block – blocks human SIRT5 desuccinylation of peptide | AID 652115 | 330,000 compounds, 1.1% hits | Q9NXA8 | inhibition, % at 15 µM | Purified SirT5, succinyl-peptide AMC, trypsin-coupled fluorescence; in the data active = inhibition above about 15%
Target sequence (Q9NXA8 whole entry, looked up): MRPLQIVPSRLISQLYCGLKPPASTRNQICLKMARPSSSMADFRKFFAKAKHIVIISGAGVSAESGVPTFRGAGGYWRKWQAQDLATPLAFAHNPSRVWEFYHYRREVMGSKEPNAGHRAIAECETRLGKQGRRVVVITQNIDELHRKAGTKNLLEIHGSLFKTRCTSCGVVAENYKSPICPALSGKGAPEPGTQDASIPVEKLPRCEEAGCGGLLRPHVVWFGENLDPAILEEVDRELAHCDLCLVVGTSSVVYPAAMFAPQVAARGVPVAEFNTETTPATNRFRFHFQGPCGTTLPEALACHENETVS
FGF22 binding – shifts melting point of recombinant human FGF22; Q9HCT0; recombinant FGF22 thermal shift, SYPRO orange fluorescence; percent of sucrose octasulfate shift, DMSO zero; activity (Tm shift, normalised), % at 9.99 µM; 340,000 compounds, 1.5% hits; AID 651658;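 active = mean Tm shift, scaled 0 neutral to 100 positive control, at about 1.3% or above, every replicate too, limit read from the data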
Target sequence (Q9HCT0 whole entry, looked up): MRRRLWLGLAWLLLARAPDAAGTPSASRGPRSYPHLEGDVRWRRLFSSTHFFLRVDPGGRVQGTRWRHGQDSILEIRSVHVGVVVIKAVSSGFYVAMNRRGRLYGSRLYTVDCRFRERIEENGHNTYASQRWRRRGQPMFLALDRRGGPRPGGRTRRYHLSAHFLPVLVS
E-sel inducer – induces E-selectin expression in human endothelial cells. 260,000 compounds, 0.37% hits. P16581. HUVEC E-selectin immunofluorescence imaging; normalized: neutral wells 0, TNF-alpha wells 100. AID 686992. activation, % at 7.58 µM;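 active = mean E-selectin-positive cell signal at least 10% of the positive control, reached in at least 60% of replicates, without over 20% cell loss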
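Read-out: % PE-positive cells | Test system: HUVEC | Doses: One compound dose added by pin transfer | Buffer or medium: EGM-2 over gelatin coat | Signal: Immunofluorescence imaging | Benchmarks: TNF-alpha, DMSO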
* = called active by the depositor; · = not tested or not shown. Shown are actives, neighbours in structure and some others; about 4% of the full set was active somewhere.

SMILES | rRNA inh HTS | FN deposition inh | Statin myotox sup | SIRT5 block | FGF22 binding | E-sel inducer
COc1cccc(C(=O)CN2C3=NCCCN3c3ccccc32)c1 | · | 7.7 | 133.8* | · | · | ·
C/C=C/c1ccc2c(c1)O[C@@H](CN(C)CC1CCCC1)[C@H](C)CN([C@@H](C)CO)S2(=O)=O | -1.8 | 6.3 | -114.1 | 18.1* | 0.2 | -0.1
CC(C)OC(=O)c1ccc(NCc2cc(O)ccc2O)cc1 | -27.6 | 9.6 | · | · | 0.2 | -0.3
CCn1cc(CN2CCCC(CNS(=O)(=O)c3ccc(OC)cc3)C2)cn1 (centres undefined) | 12.7 | -6.1 | · | -2.9 | 0.2 | -0.3
Cc1ccccc1C(=O)N1CCC(C(=O)NN2C(=O)NC3(CCCCC3)C2=O)CC1 | · | 2.7 | -1.3 | -0.6 | 0.2 | 264.2*
Cn1ccnc1SCC(=O)Nc1ccccc1 | · | · | 136.9* | · | · | ·
COC(=O)c1ccc(COc2ccc(/C=N/NC(N)=S)cc2)o1 | -28.6* | -5.1 | · | -2.4 | 0.1 | ·
CCN(CC(=O)NC(C)(C)C)Cc1nc2c(Br)cc(Br)cc2c(=O)[nH]1 | -29.0* | 6.6 | · | 0.1 | -0.2 | ·
C[C@@H]1CN([C@@H](C)CO)C(=O)c2cc(NC(=O)Nc3ccc4c(c3)OCO4)ccc2O[C@H]1CN(C)S(=O)(=O)c1ccc(F)cc1 | -4.9 | 3.8 | -20.8 | 12.1 | -0.6 | -14.9
N#Cc1sc2nc3c(c(-c4ccco4)c2c1N)CCCC3 | · | · | 97.6* | · | · | ·
CC(C)c1ccc(OCC(=O)NNC(=O)c2cnccn2)cc1 | -28.1* | 0.5 | · | -4.2 | 0.0 | ·
O=C(Oc1ccc2c(c1)C(=O)c1ccccc1CO2)c1ccccc1 | · | 14.3 | 107.3* | · | · | ·
C[C@H](CO)N1C[C@H](C)[C@@H](CN(C)Cc2ccc(C(F)(F)F)cc2)Oc2ccc(NS(=O)(=O)c3ccc(F)cc3)cc2CC1=O | -2.7 | · | 82.8* | 34.9* | 0.1 | -0.1
CC1=C(C(=O)N(C)C)CC(CC(=O)NCc2ccco2)C(=O)N1Cc1ccccc1 (centres undefined) | 2.1 | 11.4 | -0.3 | 16.0* | -0.4 | 0.0
CCOC(=O)c1c(CSC(=N)N)n(C)c2cc(Br)c(OC(C)=O)cc12 | -27.0* | -17.0 | · | -0.3 | -0.2 | ·
C[C@H]1CN([C@@H](C)CO)C(=O)c2cc(-c3ccccc3)cnc2O[C@H]1CN(C)C(=O)c1ccccn1 | 6.5 | · | 5.2 | 2.4 | -0.5 | 0.0
Cc1ccc2[nH]c(=O)c(CN(CCCN3CCOCC3)C(=O)NC3CCCCC3)cc2c1 | · | · | -5.5 | · | · | ·
Cc1ccc(N/C=C/C(=O)c2cccs2)cc1C | -20.1* | 6.8 | · | -2.5 | 0.2 | ·
C[C@@H]1CN([C@@H](C)CO)C(=O)Cc2cc(NC(=O)C3CCCCC3)ccc2O[C@@H]1CN(C)C(=O)Nc1ccc2c(c1)OCO2 | -1.7 | · | -7.8 | 6.1 | 0.3 | -1.3
Cc1sc(N(C(=O)CCc2ccccc2)c2ccc(C(=O)O)cc2)nc1-c1ccccc1 | 4.9 | -2.2 | · | 0.6 | 0.6 | 1.5
COCCNC(=O)C[C@H]1CC[C@@H](NC(=O)NC2CCCCC2)[C@H](CO)O1 | 0.6 | · | -2.2 | -5.4 | -0.1 | 0.5
O=C(Nc1ccc(S(=O)(=O)Nc2ncccn2)cc1)c1cnc(Cl)c(Cl)c1 | 27.4 | -3.6 | · | -5.9 | 0.0 | 6.4
CCN(CC)c1nc(-c2ccccn2)nc(-c2ccccc2)c1C#N | -36.7 | · | · | 0.1 | 43.3* | ·
C[C@@H]1CN([C@@H](C)CO)C(=O)c2cc(NC(=O)C3CCCCC3)ccc2O[C@@H]1CN(C)C(=O)Nc1ccc2c(c1)OCO2 | -1.6 | · | -33.8 | 2.7 | -0.2 | -1.2
COCCOC(=O)N1C(=O)[C@@]2(c3ccccc31)[C@H](C(=O)Nc1nc3ccccc3s1)[C@H]1C(=O)O[C@H](c3ccccc3)[C@H](c3ccccc3)N1[C@@H]2c1ccc(OCCO)cc1 | · | · | · | 1.9 | 0.7 | ·
SMILES | rRNA inh HTS | FN deposition inh | Statin myotox sup | SIRT5 block | FGF22 binding | E-sel inducer
COCCCNC(=O)c1ccc2c(=O)n(Cc3ccc(Cl)cc3)c(=S)[nH]c2c1 | 2.4 | 1.7 | 7.9 | -4.9 | -0.1 | 48.6*
O=C(Nc1ccc(Nc2ccccc2)cc1)c1c(F)c(F)c(F)c(F)c1F | -1.1 | 2.5 | -21.1 | -4.6 | 0.0 | ·
C[C@@H]1CN([C@@H](C)CO)C(=O)c2cc(-c3ccc(C#N)cc3)cnc2O[C@@H]1CN(C)CC1CC1 | · | · | 3.2 | · | · | 0.1
CCn1ncc(N(C)N)c(Cl)c1=O | 15.4 | -5.7 | 88.8* | 7.6 | 0.3 | ·
CN(C(=O)C1CCCN(c2ncnc3c2nc2n3CCCCC2)C1)c1cccc(Cl)c1 (centres undefined) | -35.6* | -2.6 | 15.2 | 0.3 | -0.3 | ·
Nc1nnc(SCC(=O)Nc2ccc(Cl)c(C(=O)O)c2)s1 | 12.2 | -0.4 | · | 16.9* | 0.2 | ·
CC(=O)Nc1ccc(/C=N/Nc2nc3ccccc3[nH]2)cc1 | -21.3* | -6.7 | · | -1.4 | 0.2 | ·
CCNC(=O)C[C@H]1CC[C@H]2[C@@H](COc3ccc(NS(C)(=O)=O)cc3C(=O)N2C)O1 | 4.4 | -6.4 | 17.6 | 7.2 | -0.7 | 0.1
COc1ccc(NC(=O)Nc2ccc3c(c2)C(=O)N([C@@H](C)CO)C[C@@H](C)[C@H](CN(C)Cc2ccc(C(=O)O)cc2)OCCCC[C@@H](C)O3)cc1 | -1.2 | · | · | -1.7 | -0.2 | -0.1
O=C(COc1cc(=O)n2c(n1)SCCC2)c1ccccc1 | · | 4.4 | 114.2* | · | · | ·
CC1CN(C(=O)/C(C#N)=C2\N=C(NC(=O)c3ccccc3Cl)c3ccccc32)CC(C)O1 (centres undefined) | 13.5 | -5.9 | · | 21.0* | 0.3 | 11.6
C[C@@H]1CN([C@@H](C)CO)C(=O)Cc2cc(NC(=O)Cc3cn(C)c4ccccc34)ccc2O[C@@H]1CN(C)Cc1ccc(Cl)c(Cl)c1 | -0.5 | · | 52.4 | -0.3 | -0.2 | 0.9
C[C@H]1CN([C@@H](C)CO)C(=O)Cc2cc(NC(=O)C3CC3)ccc2O[C@H]1CN(C)Cc1ccccc1 | 1.9 | · | -8.2 | -1.2 | -0.1 | 0.2
O=C(C1CCCC1)N1CC2(C1)[C@@H](c1ccccc1)[C@H](CO)N2Cc1ccc(Cl)cc1 | -14.8 | -4.2 | · | -7.4 | · | 2.8
O=C(NCC[C@@H]1CC[C@@H](NC(=O)c2cnccn2)[C@H](CO)O1)Nc1ccc(F)cc1 | -0.5 | -6.5 | -9.0 | -0.5 | 0.3 | -0.4
COc1cccc(-c2ccc([C@H]3[C@@H](C#N)N(C(=O)Cc4ccccc4)[C@@H]3CO)cc2)c1 | -37.9 | -4.9 | 14.1 | 3.1 | -0.2 | -0.1
COCC(=O)Nc1ccc2c(c1)[C@H]1C[C@H](CC(=O)NCCN3CCCCC3)O[C@H](CO)[C@H]1O2 | 3.6 | 7.7 | -1.9 | -0.1 | 0.3 | -0.1
O=C(C[C@@H]1CC[C@@H]2NC[C@H](O)COC[C@H]2O1)NCCN1CCCCC1 | 4.3 | -9.9 | -7.6 | · | 0.4 | 0.0
COc1ccc(CC(=O)Nc2ccc(-c3cn4ccccc4n3)cc2)cc1 | · | · | 111.2* | · | · | ·
COC(=O)c1oc2ccccc2c1NC(=O)c1ccccc1O | -23.6 | -13.3 | -5.0 | 4.2 | 43.2* | ·
CSc1nnc(-c2cc(Br)ccc2N=Cc2c(C)[nH]n(-c3ccccc3)c2=O)c(=O)[nH]1 | -24.9* | 1.5 | · | · | -0.3 | ·
C#CCOCCOCCOCCNc1nc(N2CCOCC2)nc(N2CCN(C(=O)[C@H](CCCN=C(N)N)n3cc(C(N)[C@@H](C)CC)nn3)CC2)n1 (some centres undefined) | 6.9 | 2.7 | 1.5 | · | 15.3* | -0.1

Source: PubChem BioAssay (Broad Institute)
